In ChEMBL document CHEMBL3868590, “Quambalarine B, a Secondary Metabolite from Quambalaria cyanescens with Potential Anticancer Properties” (J Nat Prod, 2016):
Calls of active or inactive are those of the source. No cut-off for these calls is given here.

Assays:
NALM-6 = assay: Cytostatic activity against eFluor670-labelled human NALM6 cells assessed as live cells at 2 umol/L measured on day 5 by Hoechst-33258 staining-based FACS analysis (reference value: 98.6%); type: functional
REH = assay: Cytostatic activity against eFluor670-labelled human REH cells assessed as live cells at 2 umol/L measured on day 4 by Hoechst-33258 staining-based FACS analysis (reference value: 88%); type: functional
[1] = target: Myc proto-oncogene protein (Homo sapiens) (UniProt P01106); assay: Inhibition of C-MYC in human NALM6 cells assessed as decrease in LDHA level at EC50 measured after 24 hrs by RT-qPCR analysis; type: cell-based; conditions: NALM-6
[2] = target: Myc proto-oncogene protein (Homo sapiens) (UniProt P01106); assay: Inhibition of C-MYC in human REH cells assessed as decrease in PKM2 level at EC50 measured after 24 hrs by RT-qPCR analysis; type: cell-based
Jurkat = assay: Inhibition of P70S6K in human Jurkat cells assessed as inhibition of phosphorylated P70S6K expression up to 20 umol/L measured after 24 hrs by immunoblot analysis; type: cell-based
Summary of the method: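 Cells prepared as for RT-qPCR (7.5 × 10^5 cells/mL). Treated either with the line-specific EC50 concentration over a time course, or 24 h with graded concentrations up to that EC50. Cells washed with phosphatase inhibitors and lysed in RIPA; 40 μg protein per lane on SDS-PAGE, then nitrocellulose. Immunoblotted for C-MYC, P70S6K, p-P70S6K (Ser424) and actin.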

[3] = Cytotoxicity against B lymphocytes in human PBMC population assessed as reduction in viable cells measured after 24 hrs by Hoechst-33258 staining-based FACS analysis; type: toxicity, cell-based, B-cell
Summary of the method: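 PBMC were isolated from blood on a Ficoll-Paque gradient and seeded at 1 × 10^5 cells/well in 400 μL RPMI1640. Cells were exposed to a range of compound concentrations for 24 h. Viable CD3+, CD14+ and CD20+ populations were measured as Hoechst 33258-negative singlets by flow cytometry. EC50 was obtained by five-parameter nonlinear regression.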

Sequence of Myc proto-oncogene protein (Homo sapiens) (P01106 whole entry): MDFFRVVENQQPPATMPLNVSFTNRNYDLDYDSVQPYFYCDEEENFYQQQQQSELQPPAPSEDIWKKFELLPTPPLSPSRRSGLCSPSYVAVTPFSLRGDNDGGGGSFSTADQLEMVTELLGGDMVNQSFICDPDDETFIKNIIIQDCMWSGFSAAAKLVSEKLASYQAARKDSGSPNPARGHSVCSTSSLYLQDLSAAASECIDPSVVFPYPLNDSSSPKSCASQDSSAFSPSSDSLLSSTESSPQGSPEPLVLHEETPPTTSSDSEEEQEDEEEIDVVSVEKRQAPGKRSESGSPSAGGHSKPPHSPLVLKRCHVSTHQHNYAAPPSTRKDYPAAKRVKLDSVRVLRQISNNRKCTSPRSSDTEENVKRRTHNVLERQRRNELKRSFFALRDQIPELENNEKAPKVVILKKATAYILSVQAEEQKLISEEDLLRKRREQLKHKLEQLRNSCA

inhibition [1]: Active
inhibition [2]: Active
SMILES: CCCCCC(=O)C1=C(O)C(=O)c2c(O)c(O)cc(O)c2C1=O
Activity (NALM-6): 50.1%
Activity (REH): 6.9%
inhibition (Jurkat): Active
EC50 at 24 h [3]: > 50 µM
